From PubChem BioAssay
Only some compounds are listed: those with a hit (about 4.2% of all), similar ones and a draw of the others.
hERG rescue = shields human hERG channel from block by proarrhythmic agents | AID 1511 | actives 0.51% (n = 310,000) | CHO-hERG, FluxOR thallium flux, dofetilide IC70 present | activation (rescue from dofetilide block), less the hit threshold, % at 10 µM;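 active = activation above the mean of controls blocked by dofetilide plus 5 SD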;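 also: thallium influx through hERG after potassium depolarization seen as dye fluorescence rise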
KCC2 mod = modulators of human KCC2 chloride dependent transport | KCC2 cells, thallium flux FluoZin-2 fluorescence | B-score of Tl+ flux slope (higher = more flux/activation; lower = inhibition) at 10 µM | actives 2.2% (n = 190,000) | AID 1456;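 active = thallium flux slope and its plate-corrected score both differing from the plate sample mean at a set confidence after two filtering rounds, in either direction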;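 also: slope of fluorescence scaled to starting intensity during 10 to 20 s after thallium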
KCNQ1 inh = inhibitors of human KCNQ1 potassium channel; actives 1.3% (n = 310,000); P51787; CHO-K1 KCNQ1, FluxOR thallium flux fluorescence; hits give high values; B-score at 10 µM;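 active = compounds whose thallium flux B-score, printed positive for inhibition, exceeds three library SD while starting fluorescence stays within three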;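 also: channel opened by potassium depolarization with thallium stimulus after 20 min compound exposure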
Target sequence (P51787 whole entry, looked up): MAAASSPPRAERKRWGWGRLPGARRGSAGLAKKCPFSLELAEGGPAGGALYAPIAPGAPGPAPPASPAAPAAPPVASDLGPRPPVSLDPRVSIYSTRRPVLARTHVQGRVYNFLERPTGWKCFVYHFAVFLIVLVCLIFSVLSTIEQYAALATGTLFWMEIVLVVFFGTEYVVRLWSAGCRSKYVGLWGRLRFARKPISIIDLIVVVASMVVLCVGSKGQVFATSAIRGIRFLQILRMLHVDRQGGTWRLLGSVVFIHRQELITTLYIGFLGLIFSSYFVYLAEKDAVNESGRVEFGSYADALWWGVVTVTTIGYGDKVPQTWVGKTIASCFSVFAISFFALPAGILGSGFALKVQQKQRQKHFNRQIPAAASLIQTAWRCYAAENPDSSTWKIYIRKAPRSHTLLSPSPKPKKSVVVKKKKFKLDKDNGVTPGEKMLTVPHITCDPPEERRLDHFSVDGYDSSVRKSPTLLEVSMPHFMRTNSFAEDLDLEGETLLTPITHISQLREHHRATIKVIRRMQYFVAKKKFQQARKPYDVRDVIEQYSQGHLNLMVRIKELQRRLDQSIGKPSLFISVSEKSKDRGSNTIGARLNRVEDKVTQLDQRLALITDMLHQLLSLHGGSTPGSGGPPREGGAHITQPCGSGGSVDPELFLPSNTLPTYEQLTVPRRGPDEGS
KCNQ1 act = potentiates or activates the human KCNQ1 potassium channel. CHO-K1 KCNQ1, thallium flux FluxOR fluorescence; hits give high values. B-score at 10 µM. actives 0.35% (n = 310,000). AID 2648;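 active = fluorescence ratio B-score, a plate-corrected score, at least three library SD, with initial intensity B-score within 5 SD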
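Assay system: CHO-K1 cells stably expressing KCNQ1. Medium: assay buffer for compound exposure, DMSO matched across wells. Timing: 37 °C overnight plating, 90-min dark dye load, 20-min compound pretreatment. Signal: kinetic FluxOR fluorescence, 10 s baseline plus 110 s post-stimulus.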
AI-2 QS mod = modulates the Vibrio harveyi AI-2 quorum sensing system; Vibrio harveyi JMH597 AI-2 luminescence/OD600 ratio, 9 h; hits give low values; strain lacks LuxN and CqsS sensors; 0 = neutral-control median; activity change, % at 7.5 µM; actives 0.4% (n = 300,000); in the data active = activity change below about -75%, passing the limit was not always enough; inconclusive = no clear call, values can overlap the other calls;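 also: luminescence divided by OD600 gain over 9 h not by final OD600 alone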
Mot1-301 SUMO = blocks SUMOylation pathway, rescuing yeast Mot1-301 growth | S. cerevisiae Mot1-301 growth rescue, ATP luminescence, 38.5C; percent above DMSO median, 100 means doubled | AID 2716 | growth rescue, % at 18.8 µM | actives 1% (n = 320,000);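 active = every valid replicate shows activation above 250% relative to neutral control wells; inactive = the rest, any valid replicate at or below 250%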
A number is an active result; – = inactive; ? = inconclusive; · = no result given.

SMILES	hERG rescue	KCC2 mod	KCNQ1 inh	KCNQ1 act	AI-2 QS mod	Mot1-301 SUMO
CCCCC(C(=O)NC(C)(C)C)N(Cc1ccccc1Cl)C(=O)c1snc(C(N)=O)c1N (stereo not drawn)	–	·	6	–	–	·
COc1cc2c(cc1OC)C(c1ccc([N+](=O)[O-])cc1)N(C(C)=O)CC2 (stereo not drawn)	9.4	·	–	–	–	–
COc1ccc(Nc2ccc(OC)cc2)cc1	–	–	–	–	–	–
CC1CCN(c2ccccc2NC(=S)NC(=O)c2cccs2)CC1	–	9.5	–	14	–	·
Cc1cc(=O)n2nc(N3CCCC(C(=O)NCCCN4CC(C)CC(C)C4)C3)sc2n1 (stereo not drawn)	–	·	–	–	–	–
O=C(Nc1cc(Sc2ccccn2)cc([N+](=O)[O-])c1)c1cccc(Cl)c1	–	–	7	–	–	–
CCOC(=O)N1CCN(c2nc(N(c3ccccc3)c3ccccc3)nc(-n3ccnc3)n2)CC1	–	–	8	–	–	–
CCC(C)Sc1cccc(-c2nc3cc(C)ccn3c2NCc2ccccc2)c1 (stereo not drawn)	–	·	8	–	–	–
Cc1c(CCOC(=O)CC23CC4CC(CC(C4)C2)C3)sc[n+]1CC(=O)c1ccccc1	–	–	6	–	–	–
Cc1c(NC(=S)NC(=O)c2ccco2)cccc1-c1nc2ncccc2o1	–	13	–	–	–	–
CC/C(=N/NC(=O)c1ccc(Br)o1)c1ccc(Cl)cc1	–	–	–	10	–	–
Cc1ccc(S(=O)(=O)N2CCCCC2)cc1NC(=O)Cc1cccs1	·	·	·	·	·	–
CCCCCCNC(=O)CNC(=S)N(Cc1cccs1)C1CCCCC1	–	·	7	–	–	–
C/C(=N\NC(=O)C1CCCC1)c1ccc(Cl)cc1	–	·	–	–	–	–
C=CCN(CC=C)C(=S)NC(=O)c1ccc(OC)c(Br)c1	33	56	–	32	–	–
COc1ccc(CCNC(=O)c2c(O)c3ccccc3[nH]c2=O)cc1OC	–	·	–	–	–	–
CCOc1ccc(OCCC(=O)OCC(=O)N2CCN(S(=O)(=O)c3ccc(Cl)cc3)CC2)cc1	–	·	–	–	–	–
CCc1nnc(SCC(=O)Nc2ccc(F)cc2)o1	–	·	–	–	–	–
CC(=O)N1CCN(CC(=O)Nc2cc(S(=O)(=O)N3CCOCC3)ccc2C)CC1	–	–	–	–	–	–
COc1ccc(-c2cc(C(F)(F)F)c(C#N)c(SCC(=O)O)n2)cc1OC	–	–	–	–	–	304
CCNCC(=O)N1c2ccccc2CCc2ccc(NC(=O)OCC)cc21	–	·	–	–	–	293
Cc1nn(CC(=O)Nc2ccccc2C(F)(F)F)c(=O)c2cccn12	–	·	–	–	–	–
COc1ccc(CCN(C(=O)Cn2nnc3ccccc32)C(C(=O)NCC2CCCO2)c2ccncc2)cc1OC (stereo not drawn)	39	·	–	–	–	–
Cn1c(O)c(N=NC(=O)c2ccccc2O)c2ccccc21	–	–	–	–	–	–
O=C(Cn1ncc2c(=O)oc3ccccc3c21)N1CCN(C(=O)c2ccco2)CC1	–	–	–	8	–	–
SMILES	hERG rescue	KCC2 mod	KCNQ1 inh	KCNQ1 act	AI-2 QS mod	Mot1-301 SUMO
CCCN1C(=O)/C(=C/c2ccc(C)s2)NC1=S	31.6	39.8	–	32	–	–
Cc1nc(NCCc2ccc(S(N)(=O)=O)cc2)c2c(C)c(C)sc2n1	–	21	–	–	–	–
COc1ccc(C2=NS(=O)(=O)N(C)C(C(=O)Nc3cc(C)ccc3O)=C2)cc1OC	–	·	9	–	–	–
CC(C)(C)c1ccc(-c2cn(-c3ccc(Br)cc3)c3[n+]2CCCS3)cc1	–	–	7	–	–	·
Cc1ccc(NC(=O)CN(C)C(=O)Cc2c[nH]c3ccccc23)cc1	·	·	·	·	·	–
CCn1c(=S)[nH]c2nc3c(cc2c1=O)CCCC3	–	42.3	–	–	–	–
COc1ccc(C2CC(c3cccs3)=NN2C(=O)CSc2nc3c(cnn3-c3ccccc3)c(=O)[nH]2)cc1 (stereo not drawn)	–	–	6	–	–	–
Cc1sc2ncnc(N3CCN(Cc4ccccc4)CC3)c2c1-c1ccccc1	–	·	–	57	–	–
O=C(NCCn1cc(SCc2ccc(F)cc2)c2ccccc21)c1c(F)cccc1F	–	–	–	–	–	–
COc1ccccc1CNC(=O)COC(=O)COc1ccccc1Cc1ccccc1	–	·	–	–	–	–
COc1ccc(C(c2c(O)nc(SC)n(C)c2=O)c2c(O)nc(SC)n(C)c2=O)cc1O	–	–	–	–	-89	–
O=C(Nc1ccc([N+](=O)[O-])cc1)Nc1nc(-c2ccc(Cl)s2)cs1	–	–	–	–	-86	–
Cc1ccc(S(=O)(=O)Nc2c(C)[nH]c(=O)[nH]c2=O)cc1C	5.0	–	–	–	–	–
Cc1cc(C)nc(NC(=O)c2ccc(C)c(C)c2)n1	–	·	–	–	–	–
Cc1ccc2nc(NC(=O)CN(C)S(=O)(=O)c3ccc(Br)s3)sc2c1	–	·	–	–	–	–
Cc1ccc(P(=Nc2ccccc2)(N2CCOCC2)N2CCOCC2)o1	–	–	–	–	–	–
CCOc1ccc(N=C(/C(C(=O)C(=O)N2CCOCC2)=C(\O)c2ccccc2)c2ccccc2)cc1	–	–	–	–	–	–
COc1cccc(N2CCN(C(=O)CN(C)S(=O)(=O)c3ccc4c(c3)c(=O)n(C)c(=O)n4C)CC2)c1	–	–	–	–	–	–
CCCCc1ccc(NC(=O)C(=O)NCCN2CCN(C(=O)c3ccc([N+](=O)[O-])cc3)CC2)cc1	–	·	–	–	–	–
S=C(Nc1ccccc1Oc1ccccc1)Nc1cccc(Cl)c1Cl	–	31	–	–	–	–
Cc1ccc(CC(=O)Nc2ccc(S(=O)(=O)Nc3nccc(C)n3)cc2)cc1	–	·	–	–	–	–
CCOc1ccc(C2C(C#N)=C(N)SC(N)=C2C#N)cc1OCC	–	·	–	–	–	–
O=C(Nc1nc(-c2ccccc2)cs1)c1ccc(N2CCOCC2)c([N+](=O)[O-])c1	–	–	7	–	–	–
CN(C(=O)Nc1ccccc1)C1CCCc2ccccc21 (stereo not drawn)	–	·	–	–	–	–
COc1ccccc1C(=O)Nc1nnc(CCc2ccccc2)s1	–	·	–	–	–	332
[O-][n+]1ccccc1/C=C/c1ccccc1	–	·	–	–	–	–
CCN(c1ccccc1)S(=O)(=O)c1ccc(NC(=O)c2nc(S(C)(=O)=O)ncc2Cl)cc1	–	·	–	17	–	–
Cc1ccc(C(=O)Cc2cc3ccccc3oc2=O)c(C)c1	–	·	–	–	–	–
Cn1cnc(S(=O)(=O)Nc2ccc(C(F)(F)F)cc2)c1	–	–	–	–	–	–
